PubChem BioAssay
Calls of active or inactive are those of the source.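 How the source made its calls, unless noted: active means viability at or under a set limit in both replicates, limit being median viability minus 3 SD (cut at about 48% in these data, passing the limit was not always enough); inconclusive means at or under the limit in just one replicate; inactive means at or above the limit in both replicates.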

Tests used:
[1] = reducers of endogenous Her2 protein level, primary screen, SKBR3 breast tumor cells, AlphaScreen, ATP viability (AID 461;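 active means Her2 level under about 52% in both replicate screens, with viability over 70% of control, limit read from the data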;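 on Her2 level: lower value means less Her2 protein in the cells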;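 on viability: percent of carrier control wells set as 100% viability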); conditions: 18-24 h, measured here: SKBR3 viability, ATP luminescence, at 10 µM
[2] = target: Receptor tyrosine-protein kinase erbB-2 (Homo sapiens) (UniProt P04626); assay: as above; conditions: 18-24 h, at 10 µM, stronger effect = lower value
Chain of Receptor tyrosine-protein kinase erbB-2 (Homo sapiens) (P04626 whole entry, looked up): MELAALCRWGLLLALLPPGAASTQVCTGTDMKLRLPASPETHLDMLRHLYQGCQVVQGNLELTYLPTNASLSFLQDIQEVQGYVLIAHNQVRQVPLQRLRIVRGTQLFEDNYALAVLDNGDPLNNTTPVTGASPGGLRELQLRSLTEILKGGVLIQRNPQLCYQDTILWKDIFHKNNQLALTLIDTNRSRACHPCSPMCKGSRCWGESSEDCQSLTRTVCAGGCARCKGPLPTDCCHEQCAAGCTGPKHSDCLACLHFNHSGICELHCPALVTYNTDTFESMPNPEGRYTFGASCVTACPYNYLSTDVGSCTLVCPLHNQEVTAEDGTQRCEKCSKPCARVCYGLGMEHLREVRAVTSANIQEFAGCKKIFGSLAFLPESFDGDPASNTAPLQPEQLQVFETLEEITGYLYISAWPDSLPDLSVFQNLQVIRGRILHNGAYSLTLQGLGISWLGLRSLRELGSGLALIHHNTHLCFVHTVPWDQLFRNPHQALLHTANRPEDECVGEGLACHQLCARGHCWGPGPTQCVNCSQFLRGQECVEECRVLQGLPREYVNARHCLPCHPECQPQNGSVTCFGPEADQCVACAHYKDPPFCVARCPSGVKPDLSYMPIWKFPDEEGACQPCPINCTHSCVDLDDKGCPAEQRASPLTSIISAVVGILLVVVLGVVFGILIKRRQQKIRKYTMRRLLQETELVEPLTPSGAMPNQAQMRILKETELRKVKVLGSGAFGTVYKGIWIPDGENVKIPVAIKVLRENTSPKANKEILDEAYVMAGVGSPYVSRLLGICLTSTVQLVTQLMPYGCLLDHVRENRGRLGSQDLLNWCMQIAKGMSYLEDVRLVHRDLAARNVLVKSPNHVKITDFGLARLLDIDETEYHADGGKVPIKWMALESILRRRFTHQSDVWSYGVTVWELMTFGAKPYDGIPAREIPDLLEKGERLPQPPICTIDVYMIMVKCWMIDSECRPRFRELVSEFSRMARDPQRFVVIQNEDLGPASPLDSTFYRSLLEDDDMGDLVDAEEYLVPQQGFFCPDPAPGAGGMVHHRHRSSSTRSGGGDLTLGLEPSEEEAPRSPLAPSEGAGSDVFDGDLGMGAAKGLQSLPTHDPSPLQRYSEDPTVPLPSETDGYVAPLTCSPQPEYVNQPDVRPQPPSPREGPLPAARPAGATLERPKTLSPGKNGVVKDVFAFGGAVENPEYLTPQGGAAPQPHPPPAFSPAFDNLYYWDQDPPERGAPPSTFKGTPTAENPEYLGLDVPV

[3] = SK-BR-3 cell growth inhibitors, pilot screen, 24 h, human (AID 572;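 active means viability at or below 10% of carrier control in both of two separate runs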;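 further: compound exposure lasted between 18 and 24 h rather than exactly 24 h; 100% = carrier-treated control wells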); conditions: SK-BR-3 viability, CellTiter-Glo luminescence, at 10 µM, stronger effect = lower value
[4] = HUVEC growth inhibition – cell-based, human, primary screen (AID 575;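 active means viability at or below 30% in both replicate assays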;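 further: 100% = median of untreated cell wells with 0.1% DMSO on each plate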); conditions: HUVEC proliferation, CellTiter-Glo luminescence, 72 h; at 10 µM; stronger effect = lower value
Procedure, shortened: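 Timing: 72 h treatment at 37 °C; material: HUVEC primary cells; technique: CellTiter-Glo luminescence measuring cellular ATP; controls: vehicle and MePR control wells; measure: percent of median DMSO-control luminescence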

[5] = growth inhibitors of H69AR lung tumor, primary screen, human, duplicate replicates (AID 580); conditions: H69AR lung tumor cells viability, ATP luminescence, 72 h; at 10 µM; stronger effect = lower value;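 further: 100% = mean luminescence of untreated wells and 0% = no signal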
[6] = reversal of MRP1-mediated doxorubicin resistance, pilot screen, H69AR cells, doxorubicin co-treatment (AID 601;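 active means viability loss from added drug above about 55%, and viability with drug at most 40%, in both replicates, limit read from the data, passing the limit was not always enough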); conditions: CellTiter-Glo, 72 h, at 10 µM; for differential viability (reversal): stronger effect = higher value
[7] = 384-well plate pilot, post-Golgi transport modulator project, inhibition of yeast transport mutant growth (AID 636; in the data active means inhibition above about 31%); conditions: absorbance 615 nm, about 18 h, stronger effect = higher value
[8] = growth suppression of yeast trafficking mutant, preliminary HTS, modulators of trafficking downstream of Golgi apparatus project, 1536-format plate, OD 615 nm (AID 637; in the data active means inhibition above about 30%); conditions: yeast transport mutant growth, absorbance 615 nm, 18 h; stronger effect = higher value
[9] = H69AR cells + 2 uM doxorubicin, measured here: viability with 2 uM doxorubicin, stronger effect = lower value
[10] = H69AR cells, compound alone cytotoxicity

Structure (SMILES)	viability [1] [%]	Her2 level [2]	viability [3]	viability [4]	viability [5]	differential viability (reversal) ([6]; H69AR cells + 2 uM doxorubicin)	viability [6, 9] [%]	viability [6, 10] [%]	inhibition [7]	inhibition [8]
Cc1ccc(NC(=O)C2CCCN2C(=O)Oc2ccccc2)cc1 (stereo not given)	90.5	94.5% (inactive)	90.5% (inactive)	107% (inactive)	91.5% (inactive)	-0.415% (inactive)	91.9	91.5	-6.4% (inactive)	-1.64% (inactive)
O=C(Cc1c(F)cccc1Cl)Nc1ccncc1	92	91.5% (inactive)	92% (inactive)	97.5% (inactive)	86.4% (inactive)	-5.46% (inactive)	91.9	86.4	-5.2% (inactive)	-0.48% (inactive)
CCN(CC)c1ccc(-c2nn3c(-c4cccnc4)nnc3s2)cc1	91.5	64% (inactive)	91.5% (inactive)	37% (inactive)	10.9% (active)	-4.5% (inactive)	15.4	10.9	-5.92% (inactive)	-7.1% (inactive)
COc1ccc2c(c1)C(=NO)c1cc(OC)ccc1-2	120	61.5% (inactive)	120% (inactive)	58.5% (inactive)	83.8% (inactive)	-6.16% (inactive)	90	83.8	-8.24% (inactive)	2% (inactive)
CN1C(=O)CC(N2CCC(C(N)=O)(N3CCCCC3)CC2)C1=O (stereo not given)	104	86% (inactive)	104% (inactive)	104% (inactive)	98.9% (inactive)	7.3% (inactive)	91.6	98.9	-6.8% (inactive)	5.25% (inactive)
O=C(O)CCc1ccc(-c2ccc(Br)cc2)n1CC(=O)O	102	102% (inactive)	102% (inactive)	91.9% (inactive)	101% (inactive)	2.92% (inactive)	98	101	-0.51% (inactive)	-3.67% (inactive)
CCN1CCc2c(C#N)c(N3CCOCC3)nc(NCc3ccccc3)c2C1	84.5	88% (inactive)	84.5% (inactive)	88.4% (inactive)	81.3% (inactive)	3.46% (inactive)	77.8	81.3	-6.03% (inactive)	-4.76% (inactive)
Cc1ccc(S(=O)(=O)Nc2nc3ccccc3nc2NCc2ccco2)cc1	114	93.5% (inactive)	114% (inactive)	86.7% (inactive)	22.5% (active)	0.645% (inactive)	21.9	22.5	-5.47% (inactive)	-6.51% (inactive)
CCCCCn1c(CN2CCN(C(=O)OCC)CC2)nc2c1c(=O)[nH]c(=O)n2C	82	94.5% (inactive)	82% (inactive)	88.9% (inactive)	98.5% (inactive)	15.8% (inactive)	82.7	98.5	-0.67% (inactive)	0.16% (inactive)
Cc1cc2oc(=O)cc(C)c2c(=O)o1	101	136% (inactive)	101% (inactive)	94.8% (inactive)	108% (inactive)	11.2% (inactive)	96.6	108	2.5% (inactive)	-3.83% (inactive)
CCC(C)NC(=O)C1CCCN(S(=O)(=O)c2ccc(-n3cnnn3)cc2)C1 (stereo not given)	109	104% (inactive)	109% (inactive)	104% (inactive)	103% (inactive)	14.5% (inactive)	88.6	103	-2.97% (inactive)	-10% (inactive)
CCNC(=O)CC(=O)Nc1ccccc1C(=O)O	104	99.5% (inactive)	104% (inactive)	125% (inactive)	103% (inactive)	5.93% (inactive)	96.9	103	-5.95% (inactive)	-2.67% (inactive)
O=C(C1CCCO1)N1CCN(Cc2nc3ccccc3c(=O)[nH]2)CC1 (stereo not given)	91.5	92% (inactive)	91.5% (inactive)	96.3% (inactive)	94.9% (inactive)	-10% (inactive)	105	94.9	-7.16% (inactive)	0.16% (inactive)
Cc1ccccc1NC(=O)C1CC(=O)N(c2ccccc2F)C1 (stereo not given)	91.5	81% (inactive)	91.5% (inactive)	102% (inactive)	100% (inactive)	18.3% (inactive)	82.1	100	-8.65% (inactive)	6.89% (inactive)
CC(C)OC(=O)CSc1nnc(Cc2ccccc2)n1Cc1ccco1	92.5	91.5% (inactive)	92.5% (inactive)	84.7% (inactive)	92.4% (inactive)	6.06% (inactive)	86.3	92.4	-4.27% (inactive)	14.1% (inactive)
C=CCn1c2ccccc2c2nnc(SCC(=O)NC(C(=O)OC)C(C)C)nc21 (stereo not given)	112	96% (inactive)	112% (inactive)	83.5% (inactive)	76.8% (inactive)	2.25% (inactive)	74.5	76.8	-3.12% (inactive)	-4.26% (inactive)
Brc1cccc(-c2cnc3n2CCCCC3)c1	95.5	89.5% (inactive)	95.5% (inactive)	67.1% (inactive)	91.5% (inactive)	11.1% (inactive)	80.4	91.5	-6.53% (inactive)	4.26% (inactive)
CCOP(=O)(c1ccc(N(C)C)cc1)C(O)c1cc(OC)c(OC)c(OC)c1 (stereo not given)	76.5	80% (inactive)	76.5% (inactive)	80.6% (inactive)	87.4% (inactive)	-0.05% (inactive)	87.4	87.4	-3.68% (inactive)	-2.38% (inactive)
O=C(CCN1C(=O)c2ccccc2C1=O)OCN1C(=O)c2ccccc2C1=O	95	108% (inactive)	95% (inactive)	97.7% (inactive)	91.8% (inactive)	-10.6% (inactive)	102	91.8	6.8% (inactive)	-3.17% (inactive)
Cc1oc2c(CN3CCCC3)c(O)ccc2c(=O)c1-c1ccccc1	88.5	82% (inactive)	88.5% (inactive)	80.1% (inactive)	89% (inactive)	2.93% (inactive)	86	89	-4.34% (inactive)	0.48% (inactive)
CC(C)CC(c1nnnn1C1CCCC1)N1CCN(c2ccccc2F)CC1 (stereo not given)	92.5	94% (inactive)	92.5% (inactive)	103% (inactive)	84.2% (inactive)	-7.72% (inactive)	91.9	84.2	-6.32% (inactive)	10.7% (inactive)
COc1ccccc1NC(=O)NC1(C(=O)N2CCC(O)CC2)CCCCC1	103	97% (inactive)	103% (inactive)	99.2% (inactive)	114% (inactive)	4.86% (inactive)	109	114	-3.9% (inactive)	-4.13% (inactive)
COc1ccc(OC)c(NC(=O)CS(=O)(=O)Cc2nc(-c3ccccc3C)oc2C)c1	97.5	97.5% (inactive)	97.5% (inactive)	66.1% (inactive)	94.4% (inactive)	-2.23% (inactive)	96.6	94.4	-2.8% (inactive)	6.83% (inactive)
CC(=O)N1CCc2cc(Br)cc(S(=O)(=O)NCCCN3CCCC(C)C3)c21 (stereo not given)	83	93% (inactive)	83% (inactive)	89.9% (inactive)	91.8% (inactive)	0.035% (inactive)	91.7	91.8	-2.57% (inactive)	-3.93% (inactive)
COc1ccc2ccccc2c1CN1CCN(C)CC1	97	94.5% (inactive)	97% (inactive)	75.1% (inactive)	104% (inactive)	7.19% (inactive)	96.6	104	1.43% (inactive)	-0.66% (inactive)
CCc1ccc(N2CC(C(=O)OCC(=O)Nc3cc(C)on3)CC2=O)cc1 (stereo not given)	94	92% (inactive)	94% (inactive)	107% (inactive)	110% (inactive)	11.1% (inactive)	99.2	110	0.9% (inactive)	-3.83% (inactive)
COc1ccc(C(=O)NCCSc2ccccn2)cc1	97	108% (inactive)	97% (inactive)	102% (inactive)	96% (inactive)	17.4% (inactive)	78.6	96	-7.07% (inactive)	0.32% (inactive)
COc1ccc(CCNC(=O)CC2COc3ccccc3O2)cc1OC (stereo not given)	102	93% (inactive)	102% (inactive)	100% (inactive)	85.4% (inactive)	4.62% (inactive)	80.8	85.4	-4.67% (inactive)	8.36% (inactive)
Nc1c(Sc2ccccc2)c(=O)[nH]c(=O)n1Cc1ccccc1	90.5	104% (inactive)	90.5% (inactive)	109% (inactive)	102% (inactive)	8.38% (inactive)	93.2	102	-5.14% (inactive)	-6% (inactive)
